# Published values from different studies.
# Protocols differ between the studies behind these lines. pKd, pKi: −log10 of the molar value.
# ADRA1B: Alpha-1B adrenergic receptor (ADRA1B, Homo sapiens, UniProt P35368)
# Nuclear receptor subfamily 4 group A member 2: Nuclear receptor subfamily 4 group A member 2 (Homo sapiens, UniProt P43354)
# P2RY14: P2Y purinoceptor 14 (P2RY14, Homo sapiens, UniProt Q15391)
Compound,target,test,measurement,result
Cc1cc(Oc2ncccc2CN2CCN(c3ccc(Cl)cc3)CC2)ccc1-c1c(C)c(=O)[nH]c(=O)n1C,ADRA1B,"ligand displacement, radioligand",pKi,5.59
CCCCCCCCC(=O)c1cc(O)c(O)c(O)c1,Nuclear receptor subfamily 4 group A member 2,"binding, ITC",pKd,5.47
O=C(O)c1cc(-c2ccc(-n3cc(CCO)nn3)cc2)c2ccc(-c3ccc(C(F)(F)F)cc3)cc2c1,P2RY14,"ligand displacement in cells, flow cytometry",pKi,7.05
CN1C(C(=O)Nc2ccccn2)=C(O)c2sc(Cl)cc2S1(=O)=O,Nuclear receptor subfamily 4 group A member 2,"binding, ITC",pKd,5.85
CCCCCCCCCCCCCCCC(=O)OC[C@H](COP(=O)(O)O[C@H]1[C@H](O)[C@@H](OP(=O)(O)O)[C@H](OP(=O)(O)O)[C@@H](OP(=O)(O)O)[C@H]1O)OC(=O)CCCCCCCCCCCCCCC,"Heat shock protein beta-1 (HSPB1, Homo sapiens, UniProt P04792)","binding, MST",pKd,6.73
Cc1cc(Oc2ncccc2CN2CCN(c3cccc(Cl)c3)CC2)ccc1-c1c(C)c(=O)[nH]c(=O)n1C,ADRA1B,"ligand displacement, radioligand",pKi,6.19
O=C(O)c1cc(-c2ccc(-c3ccc(Cl)s3)cc2)c2ccc(-c3ccc(C(F)(F)F)cc3)cc2c1,P2RY14,"ligand displacement in cells, flow cytometry",pKi,5.92
CCN(CC)Cc1cc(Nc2ccnc3cc(Cl)ccc23)ccc1O,Nuclear receptor subfamily 4 group A member 2,"binding, ITC",pKd,5.57
Cc1cc(Oc2ncccc2CN2CCN(c3ccccc3C#N)CC2)ccc1-c1c(C)c(=O)[nH]c(=O)n1C,ADRA1B,"ligand displacement, radioligand",pKi,6.33
O=C(O)c1cc(-c2ccc(-c3ccncc3)cc2)c2ccc(-c3ccc(C(F)(F)F)cc3)cc2c1,P2RY14,"ligand displacement in cells, flow cytometry",pKi,7.63
Cc1cc(Oc2ncccc2CN2CCN(c3ccccc3[N+](=O)[O-])CC2)ccc1-c1c(C)c(=O)[nH]c(=O)n1C,ADRA1B,"ligand displacement, radioligand",pKi,5.53
O=C(O)c1cc(-c2ccc(-n3ccnn3)cc2)c2ccc(-c3ccc(C(F)(F)F)cc3)cc2c1,P2RY14,"ligand displacement in cells, flow cytometry",pKi,7.85
CCC1c2ccsc2CCN1Cc1nc2ccc(Cl)cc2n1CCO (stereo not drawn),"DDB1- and CUL4-associated factor 1 (DCAF1, Homo sapiens, UniProt Q9Y4B6)","binding, SPR",pKd,4.70
CCC(=O)NS(=O)(=O)c1ccc(-c2c(-c3ccccc3)noc2C)cc1,Nuclear receptor subfamily 4 group A member 2,"binding, ITC",pKd,5.80
Cn1nccc1-c1ccc(-c2cc(C(=O)O)cc3cc(-c4ccc(C(F)(F)F)cc4)ccc23)cc1,P2RY14,"ligand displacement in cells, flow cytometry",pKi,7.55
